Activity calls are given as the source filed them. The calls are words filed in the database; no cut-off is given here.
How the values were obtained:
[1] = system: Rattus norvegicus; assay: Memory enhancement effect in rat assessed as increase in total exploratory time for novel objects at 0.01 mg/kg, po administered 1 hr prior to acquisition trial and measured after 24 hrs by novel object recognition test; assay type: functional, organism-based; settings: time 25.0 hrs
How it was run: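 Rat novel object recognition, n = 10. Oral dosing in 30% PEG 400 1 h before the acquisition trial with two identical objects. At 24 h one object was replaced by a novel one and exploration times were scored. Mean ± SEM, post-hoc Student's t-test versus vehicle.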

[2] = target: Histamine H1 receptor (Homo sapiens, UniProt P35367); assay: Binding affinity to H1 receptor (unknown origin); assay type: ADME
Chain of Histamine H1 receptor (P35367 whole entry): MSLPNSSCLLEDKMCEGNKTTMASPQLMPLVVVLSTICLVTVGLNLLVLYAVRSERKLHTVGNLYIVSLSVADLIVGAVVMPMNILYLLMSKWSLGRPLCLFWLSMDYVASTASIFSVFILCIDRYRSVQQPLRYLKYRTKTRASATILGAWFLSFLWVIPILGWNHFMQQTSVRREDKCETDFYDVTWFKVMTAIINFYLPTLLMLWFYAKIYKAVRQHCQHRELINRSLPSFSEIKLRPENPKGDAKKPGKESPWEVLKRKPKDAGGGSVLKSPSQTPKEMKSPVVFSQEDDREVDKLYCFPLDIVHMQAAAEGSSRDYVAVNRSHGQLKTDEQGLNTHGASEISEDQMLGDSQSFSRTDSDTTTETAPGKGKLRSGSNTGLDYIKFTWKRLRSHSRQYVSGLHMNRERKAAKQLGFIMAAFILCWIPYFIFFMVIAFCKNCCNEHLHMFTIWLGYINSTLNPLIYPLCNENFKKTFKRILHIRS

[3] = AUC (0 to infinity) in rat at 3 mg/kg, iv; assay type: ADME, organism-based; design: route intravenous, time infinity, dose 3 mg/kg; settings: in vivo
How it was run: (§1)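 Male rats, n = 6 per group, given a single intravenous dose of 3 mg/kg. PK parameters taken from serum concentration–time profiles: t1/2, AUC0-t, AUC0-∞, clearance.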

[4] = target: Voltage-gated inwardly rectifying potassium channel KCNH2 (Homo sapiens, UniProt Q12809); assay: Inhibition of human ERG by patch-clamp method
Chain of Voltage-gated inwardly rectifying potassium channel KCNH2 (Q12809 whole entry): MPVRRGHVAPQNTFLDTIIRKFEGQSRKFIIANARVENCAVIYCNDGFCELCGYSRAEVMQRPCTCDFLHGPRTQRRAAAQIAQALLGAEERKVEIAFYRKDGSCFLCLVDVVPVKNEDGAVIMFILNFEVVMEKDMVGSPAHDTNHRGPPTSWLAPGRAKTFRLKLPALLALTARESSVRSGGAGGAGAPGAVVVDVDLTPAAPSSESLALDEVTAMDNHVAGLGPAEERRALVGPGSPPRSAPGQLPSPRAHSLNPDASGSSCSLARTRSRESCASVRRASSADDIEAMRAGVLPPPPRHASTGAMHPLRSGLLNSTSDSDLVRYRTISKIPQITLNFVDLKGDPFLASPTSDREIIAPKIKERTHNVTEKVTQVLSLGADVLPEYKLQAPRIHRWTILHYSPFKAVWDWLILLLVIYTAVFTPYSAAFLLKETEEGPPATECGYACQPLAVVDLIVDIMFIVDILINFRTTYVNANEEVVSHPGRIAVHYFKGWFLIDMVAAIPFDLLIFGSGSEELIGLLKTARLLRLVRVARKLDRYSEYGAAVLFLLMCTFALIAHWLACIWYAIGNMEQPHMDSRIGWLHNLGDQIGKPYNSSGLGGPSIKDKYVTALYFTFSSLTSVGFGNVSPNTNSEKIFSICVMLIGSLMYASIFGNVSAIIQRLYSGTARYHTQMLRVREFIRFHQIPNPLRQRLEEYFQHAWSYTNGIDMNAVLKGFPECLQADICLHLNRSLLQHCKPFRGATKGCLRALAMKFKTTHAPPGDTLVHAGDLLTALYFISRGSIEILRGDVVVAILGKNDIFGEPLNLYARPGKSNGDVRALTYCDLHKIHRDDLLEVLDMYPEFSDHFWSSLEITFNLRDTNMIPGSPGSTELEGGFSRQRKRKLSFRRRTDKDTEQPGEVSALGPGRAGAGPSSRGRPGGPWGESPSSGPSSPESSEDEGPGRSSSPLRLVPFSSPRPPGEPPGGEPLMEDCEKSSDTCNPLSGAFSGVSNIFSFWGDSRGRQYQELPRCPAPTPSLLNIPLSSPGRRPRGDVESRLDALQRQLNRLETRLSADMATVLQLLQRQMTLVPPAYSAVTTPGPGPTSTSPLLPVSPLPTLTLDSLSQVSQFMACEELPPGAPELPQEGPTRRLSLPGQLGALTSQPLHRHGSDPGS

[5] = system: Mus musculus; assay: Antipsychotic activity in po dosed mouse assessed as suppression of apomorphine-induced climbing behaviour; assay type: functional
How it was run: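 Mice climbing induced by apomorphine 1.0 mg/kg sc. Test article given po at 0.01, 0.03, 0.1, 0.3 and 1.0 mg/kg in 30% PEG 400. ED50 reported with 95% confidence limits.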

[6] = AUC (0 to t) in rat at 10 mg/kg, po; assay type: ADME, organism-based; design: dose 10 mg/kg; settings: in vivo
How it was run: (§2)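 Male rats, n = 6 per group, given a single oral dose of 10 mg/kg. PK parameters taken from serum concentration–time profiles: Cmax, Tmax, t1/2, AUC0-t, AUC0-∞, CL/F, F%.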

[7] = system: Mus musculus; assay: Antipsychotic activity in po dosed mouse assessed as reduction in MK-801-induced hyperlocomotor activity; assay type: functional
How it was run: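 Mice hyperactivity induced by MK-801 0.3 mg/kg sc, locomotor activity recorded. Oral dosing at 0.01–1.0 mg/kg (five doses) in 30% PEG 400. ED50 reported with 95% confidence limits.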

[8] = Cmax in rat at 10 mg/kg, po; assay type: ADME, organism-based; design: route oral, dose 10 mg/kg; settings: in vivo; how it was run: as §2
[9] = system: Rattus norvegicus; assay: Memory enhancement effect in rat assessed as increase in total exploratory time for novel objects at 0.1 to 0.3 mg/kg, po administered 1 hr prior to acquisition trial and measured after 24 hrs by novel object recognition test; assay type: functional, organism-based; settings: dose mg/kg 0.1-0.3, time 25.0 hrs
[10] = Tmax in rat at 10 mg/kg, po; assay type: ADME, organism-based; settings: in vivo; how it was run: as §2
[11] = Half life in rat at 3 mg/kg, iv; assay type: ADME, organism-based; settings: in vivo; how it was run: as §1
[12] = Half life in rat at 10 mg/kg, po; assay type: ADME, organism-based; settings: in vivo; how it was run: as §2
[13] = Apparent oral clearance in rat at 10 mg/kg, po; assay type: ADME, organism-based; settings: in vivo; how it was run: as §2
[14] = Induction of catalepsy in po dosed mouse by vertical grid and elevated bar test; assay type: organism-based; settings: in vivo
How it was run: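 Mouse catalepsy scored by vertical grid and elevated bar tests. Oral doses of 1, 5, 15, 45 and 100 mg/kg in 30% PEG 400. ED50 reported with 95% confidence limits.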

[15] = target: T1, Alpha-2A adrenergic receptor (Homo sapiens, UniProt P08913); assay: Binding affinity to alpha2 adrenergic receptor (unknown origin)
T1 sequence (P08913 whole entry): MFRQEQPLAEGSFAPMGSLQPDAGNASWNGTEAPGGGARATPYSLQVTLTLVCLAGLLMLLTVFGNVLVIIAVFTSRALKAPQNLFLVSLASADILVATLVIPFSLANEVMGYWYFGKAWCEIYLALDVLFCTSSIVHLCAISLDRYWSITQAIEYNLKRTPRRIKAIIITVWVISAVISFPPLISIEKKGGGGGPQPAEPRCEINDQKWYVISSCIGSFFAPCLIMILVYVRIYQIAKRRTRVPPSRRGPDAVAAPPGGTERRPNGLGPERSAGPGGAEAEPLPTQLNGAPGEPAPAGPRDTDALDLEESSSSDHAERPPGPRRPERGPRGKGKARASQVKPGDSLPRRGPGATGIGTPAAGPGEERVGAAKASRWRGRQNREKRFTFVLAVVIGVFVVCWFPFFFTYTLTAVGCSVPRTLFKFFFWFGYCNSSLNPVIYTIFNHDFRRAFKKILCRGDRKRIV
How it was run: (§3)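 Radioligand displacement binding. Ki is the mean ± SEM of three experiments.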

[16] = target: 5-hydroxytryptamine receptor 6 (Homo sapiens, UniProt P50406); assay: Binding affinity to 5HT6 receptor (unknown origin); how it was run: as §3
Chain of 5-hydroxytryptamine receptor 6 (P50406 whole entry): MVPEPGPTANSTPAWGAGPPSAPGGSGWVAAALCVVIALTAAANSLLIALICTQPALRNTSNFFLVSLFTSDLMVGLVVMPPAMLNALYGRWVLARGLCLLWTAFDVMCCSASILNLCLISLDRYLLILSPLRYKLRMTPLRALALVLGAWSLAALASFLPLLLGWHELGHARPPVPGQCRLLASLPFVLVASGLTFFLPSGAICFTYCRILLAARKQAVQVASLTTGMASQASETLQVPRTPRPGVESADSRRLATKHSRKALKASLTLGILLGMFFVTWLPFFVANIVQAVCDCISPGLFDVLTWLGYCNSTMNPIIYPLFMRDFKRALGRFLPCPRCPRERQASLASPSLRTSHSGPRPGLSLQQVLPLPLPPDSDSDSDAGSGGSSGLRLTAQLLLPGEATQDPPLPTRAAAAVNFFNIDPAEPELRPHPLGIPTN

[17] = Therapeutic index, ratio of ED50 for induction of catalepsy in po dosed mouse to ED50 for antipsychotic activity in po dosed mouse assessed as reduction in MK-801-induced hyperlocomotor activity; assay type: toxicity, organism-based; settings: in vivo, read-out: Ratio ED50
How it was run: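 Therapeutic index is the catalepsy ED50 divided by the efficacy ED50 from the apomorphine climbing or MK-801 hyperactivity model. All were oral dosing in mice, vehicle 30% PEG 400.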

[18] = target: D(2) dopamine receptor (Homo sapiens, UniProt P14416); assay: Binding affinity to D2 receptor (unknown origin); how it was run: as §3
Chain of D(2) dopamine receptor (P14416 whole entry): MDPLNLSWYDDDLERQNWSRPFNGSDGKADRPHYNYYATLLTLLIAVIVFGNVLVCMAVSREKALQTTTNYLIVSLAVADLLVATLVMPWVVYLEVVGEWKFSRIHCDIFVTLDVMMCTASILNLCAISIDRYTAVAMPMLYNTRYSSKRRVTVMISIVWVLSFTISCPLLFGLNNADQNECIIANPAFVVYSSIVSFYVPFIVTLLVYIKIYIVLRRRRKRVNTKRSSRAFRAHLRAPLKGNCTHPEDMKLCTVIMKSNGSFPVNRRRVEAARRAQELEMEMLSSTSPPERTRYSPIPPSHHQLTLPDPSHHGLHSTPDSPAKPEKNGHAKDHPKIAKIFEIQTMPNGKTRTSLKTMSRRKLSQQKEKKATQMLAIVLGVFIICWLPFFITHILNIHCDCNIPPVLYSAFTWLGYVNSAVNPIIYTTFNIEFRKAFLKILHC

[19] = AUC (0 to t) in rat at 3 mg/kg, iv; assay type: ADME, organism-based; design: dose 3 mg/kg; settings: in vivo; how it was run: as §1
[20] = AUC (0 to infinity) in rat at 10 mg/kg, po; assay type: ADME, organism-based; design: route oral, time infinity, dose 10 mg/kg; settings: in vivo; how it was run: as §2
[21] = target: 5-hydroxytryptamine receptor 2A (Homo sapiens, UniProt P28223); assay: Binding affinity to 5HT2A receptor (unknown origin)
Chain of 5-hydroxytryptamine receptor 2A (P28223 whole entry): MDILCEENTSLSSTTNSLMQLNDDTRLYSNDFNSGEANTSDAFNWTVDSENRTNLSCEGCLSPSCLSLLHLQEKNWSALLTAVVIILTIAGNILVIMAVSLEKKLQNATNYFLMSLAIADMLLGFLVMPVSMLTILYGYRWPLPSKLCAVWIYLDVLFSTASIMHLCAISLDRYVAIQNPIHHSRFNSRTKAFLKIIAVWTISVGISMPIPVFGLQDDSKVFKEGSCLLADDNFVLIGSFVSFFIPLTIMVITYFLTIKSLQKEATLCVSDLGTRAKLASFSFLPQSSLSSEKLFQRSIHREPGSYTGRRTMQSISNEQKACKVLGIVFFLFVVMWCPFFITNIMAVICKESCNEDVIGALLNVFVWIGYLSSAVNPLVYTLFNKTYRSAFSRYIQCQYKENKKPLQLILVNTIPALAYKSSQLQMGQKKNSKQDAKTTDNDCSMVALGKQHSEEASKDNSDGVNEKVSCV

[22] = system: Mus musculus; assay: Antipsychotic activity in po dosed mouse assessed as suppression in DOI-induced head twitching response; assay type: functional
How it was run: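 Mouse head twitch induced by DOI 1.0 mg/kg ip. Oral pretreatment at 0.01, 0.03, 0.1, 0.3 and 1.0 mg/kg in 30% PEG 400. ED50 reported with 95% confidence limits.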

[23] = Oral bioavailability in rat at 10 mg/kg; assay type: ADME, organism-based; settings: in vivo; how it was run: as §2
[24] = system: Rattus norvegicus; assay: Antipsychotic activity in po dosed rat assessed as suppression in conditioned avoidance response measured after 90 mins by CAR test; assay type: functional
How it was run: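 Rat conditioned avoidance responding tested 90 min after a single oral dose of 0.05, 0.15, 0.45 or 1.35 mg/kg in 30% PEG 400. n = 10 per group. Mean ± SEM, compared with vehicle (P < 0.05). ED50 reported.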

[25] = […] in rat at 3 mg/kg, iv; assay type: ADME, organism-based; settings: in vivo; how it was run: as §1

## CC(=O)Nc1ccc(OCCCN2CCC(c3noc4cc(F)ccc34)CC2)cc1
[1]
  Activity: inactive
[2]
  Ki: 2140 nM
[3]
  AUC: 931.48 ng·h/mL
[4]
  IC50: 2980 nM
[5]
  ED50: 0.28 mg/kg
[6]
  AUC(0-t): 9490 ng·h/mL
[7]
  ED50: 0.19 mg/kg
[8]
  Cmax: 745 ng/mL
[9]
  Activity: Active
[10]
  Tmax: 7 h
[11]
  half-life: 3.68 h
[12]
  half-life: 3.34 h
[13]
  CL/F: 0.173 mL/min
[14]
  ED50: 25.2 mg/kg
[15]
  Ki: 16.3 nM
[16]
  Ki: 12.9 nM
[17]
  selectivity ratio: 133
[18]
  Ki: 2.1 nM
[19]
  AUC(0-t): 879 ng·h/mL
[20]
  AUC: 9638.27 ng·h/mL
[21]
  Ki: 7.8 nM
[22]
  Activity: Dose-dependent effect
  ED50: 0.22 mg/kg
[23]
  F: 31.04%
[24]
  Activity: Dose-dependent effect
[24]; 1.5 h
  ED50: 0.28 mg/kg
[25]
  CL/F: 3.22 mL/h

From ChEMBL document CHEMBL4725387, “Synthesis and pharmacological evaluation of piperidine (piperazine)-amide substituted derivatives as multi-target antipsychotics” (Bioorg Med Chem Lett, 2020)
